High-throughput results: PubChem BioAssay, Broad Institute
The list is not random: actives were taken first. Their share in the collection is about 3%.
MITF act – MITF TRPM1 promoter activation in melanoma cells | SK-MEL-5 TRPM1-promoter luciferase, 24 h; % of positive control, neutral wells = 0 | actives 0.75% (n = 300,000) | AID 588334 | activation, % at 12.5 µM;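 active means mean activation of at least 80% with every replicate also reaching 80%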;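 further: 0% = neutral control wells and 100% = parthenolide positive control wells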
Wnt act – Wnt/beta-catenin pathway activation; activation, % at 9.35 µM; actives 1.2% (n = 300,000); Wnt/beta-catenin reporter cell assay, activator, plate reader; in the data active means activation above about 30%, passing the limit was not always enough;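 further: 0% = neutral control wells and 100% = positive control wells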
NSD2 HMT inh – blocks human histone methyltransferase NSD2 | O96028 | NSD2 peptide methylation, AlphaScreen, 120 min | inhibition, % at 12.5 µM | actives 0.54% (n = 310,000) | AID 743445; in the data active means inhibition above about 50%
CASP6 VEID inh – inhibitors of human caspase-6; P55212; purified caspase-6, Z-VEID-R110 cleavage fluorescence; inhibition, % at 12.5 µM; actives 0.53% (n = 350,000); AID 686996;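 active means mean inhibition across replicates at least about 35%, with every replicate also reaching that limit, limit read from the data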;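 further: 0% = median of neutral control wells and 100% = no fluorescence left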
Target sequence (P55212 24-179 limits assumed): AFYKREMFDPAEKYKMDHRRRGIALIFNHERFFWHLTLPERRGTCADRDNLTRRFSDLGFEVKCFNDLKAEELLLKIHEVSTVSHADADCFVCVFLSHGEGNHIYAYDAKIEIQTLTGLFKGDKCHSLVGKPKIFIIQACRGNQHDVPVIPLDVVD
Target sequence (P55212 194-293 limits assumed): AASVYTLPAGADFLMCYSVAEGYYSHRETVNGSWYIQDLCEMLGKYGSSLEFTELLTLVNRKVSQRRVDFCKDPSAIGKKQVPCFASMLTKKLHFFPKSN
esBAF inh – SWI/SNF esBAF complex inhibition. mouse ES cells, Bmi1-luciferase knock-in reporter, 24 h; 100% = twice the neutral-well signal. reporter increase, % at 12.5 µM. actives 2% (n = 350,000). AID 602393; in the data active means activation above about 40%;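 further: 0% = median of the plate's neutral control wells and 100% = double that signal; a rise in the Bmi1 reporter signal indicates esBAF inhibition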
XiGFP reactiv – reactivates the inactive X chromosome in mouse fibroblasts. AID 743238. actives 0.055% (n = 360,000). activation, % at 7.58 µM. XiGFP mouse fibroblasts, % GFP-positive cells imaging, 3 d; cells co-treated with 5-aza-dC sensitizer; scaled so ellipticine positive control = 100%;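 active means mean normalized replicate activation at least 10% and every replicate at or above 10%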;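 further: 0% = median of on-plate neutral control wells and 100% = ellipticine 6 µM median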
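Schedule: 3 d treatment, 15 min room-temperature fixation; system: 68-5-11 XiGFP fibroblast line; buffer or medium: DMEM plus 5-aza-dC sensitizer; control set: ellipticine 6 µM positive control; compound: one concentration, pinned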
AlphaScreen art – interferes with AlphaScreen signal, flagging NSD2 false positives; AID 1053174; AC35, µM (titrated, usually from 10 µM), for the others: top-dose activity change, negative = signal loss; shares compounds with NSD2 HMT inh; actives 9.4% (n = 1,500); AlphaScreen artifact counterscreen, preloaded methylated H4 peptide; call rule not given here
Numbers without * were called inactive; nt = not tested or not shown.

SMILES	MITF act	Wnt act	NSD2 HMT inh	CASP6 VEID inh	esBAF inh	XiGFP reactiv	AlphaScreen art
O=C(Nc1ccccc1F)N1CC(=O)N2[C@H](C1)[C@@H](c1ccc(C#CC3CCCC3)cc1)[C@@H]2CO	nt	nt	nt	nt	nt	0.1	nt
O=C1CCCC(O)=C1N=Nc1cccc(C(=O)O)c1	-7.6	10.2	69.0*	37.3*	16.0	0.1	-1.9%
N=C1/C(=C\c2ccc(Br)o2)C(=O)N=C2SC(CC(=O)N3CCOCC3)=NN12	-4.3	-2.0	93.7*	61.5*	-2.6	0.0	-11.4%
Nc1nonc1C(=O)N/N=C/c1cc2c(cc1[N+](=O)[O-])OCO2	-15.2	2.6	112.8*	0.0	-0.7	-0.1	-1.0%
CCN(C(=O)COC(=O)c1ccc([N+](=O)[O-])o1)C1CCCCC1	-20.5	-1.5	69.0*	7.3	-8.7	0.1	-3.5%
C[C@H](CO)N1C[C@H](C)[C@@H](CN(C)C(=O)Nc2ccc(F)cc2)OCCCC[C@H](C)Oc2ccc(NC(=O)NC3CCCCC3)cc2C1=O	nt	nt	nt	0.6	2.5	0.4	nt
O=C(NC(c1ccc(Cl)cc1)c1cc(Cl)c2cccnc2c1O)c1cccnc1 (configuration not stated)	-41.1	3.5	62.7*	nt	nt	1.8	-3.5%
CNC(=O)c1ccc(-c2cc(C(F)(F)F)nn2C)s1	nt	35.0*	60.4*	1.4	nt	0.0	-2.0%
CCOC(=O)c1sc(=NC(=O)COc2ccccc2)n(C)c1C	24.0	13.6	-1.9	0.5	19.2	0.3	nt
Cc1nc2cc(C(=O)NCc3cccnc3)ccc2n1-c1ccc(F)cc1F	-16.4	-7.3	50.4*	2.0	nt	0.2	-2.8%
NC(=S)NN=Cc1nccc2ccccc12	-38.1	-21.4	8.2	1.8	-48.3	-0.1	nt
CC1=C/C(=C(\c2cc(C)c(O)c(Br)c2)c2ccccc2S(=O)(=O)O)C=C(Br)C1=O	-36.2	-1.3	50.4*	7.9	-30.6	0.0	7.81µM*
CC(=O)N1CCN(Cc2nc3cc(NC(=O)Cn4nc(C)c5ccccc5c4=O)ccc3n2C)CC1	14.5	nt	59.9*	nt	5.6	nt	2.8%
Cc1ccccc1CS(=O)(=O)CC(O)CN1CCCC1=O (configuration not stated)	3.7	-0.3	128.7*	-0.9	-1.2	0.5	-2.7%
NC1=C(Br)C(=O)c2ncccc2C1=O	-94.3	-6.3	101.5*	99.6*	nt	-0.1	4.6%
Cc1cc2ccccn2c1C(=S)NC(=O)c1ccccc1	-21.8	4.1	54.9*	3.0	3.1	0.0	10.1µM*
COc1ccc2c3c(n(C)c2c1)[C@H](CO)N(C(=O)C1CCC1)CC31CN(C)C1	nt	nt	nt	nt	nt	-0.1	nt
COc1ccc(S(=O)(=O)N(C)C[C@@H]2Oc3ncc(-c4ccncc4)cc3C(=O)N([C@@H](C)CO)C[C@@H]2C)cc1	nt	nt	nt	-0.2	4.4	-1.1	nt
CC(=O)N1CCOc2ccc(S(=O)(=O)NCCc3ccc(S(N)(=O)=O)cc3)cc21	-4.2	-1.9	2.4	-2.4	3.1	-0.1	nt
CCOc1ccc(NC2=C(OC)C(=O)c3ccccc3C2=O)cc1	-28.9	-9.2	53.0*	nt	nt	-0.1	3.74µM*
Cc1noc(C)c1S(=O)(=O)N(C)C[C@H]1Oc2ccc(NC(=O)Nc3ccccc3)cc2C(=O)N([C@H](C)CO)C[C@@H]1C	nt	nt	nt	nt	nt	0.0	nt
C=CC[C@]1(C(=O)OC)N=C(c2ccc(OCCCO)cc2)O[C@H]1c1ccccc1	nt	nt	nt	-2.0	nt	nt	nt
N#Cc1c(NC(=O)c2ccncc2)sc2c1CCC2	15.3	6.6	56.8*	34.0	nt	nt	-5.3%
CC(=O)Nc1ccc(Sc2ccccc2C(=O)O)cn1	-9.9	1.8	72.5*	6.9	-3.8	0.0	-4.0%
O=C(CSc1nnc2ccccn12)NNC(=O)c1ccc([N+](=O)[O-])cc1	-4.1	2.3	86.1*	-0.6	nt	0.1	-4.4%
SMILES	MITF act	Wnt act	NSD2 HMT inh	CASP6 VEID inh	esBAF inh	XiGFP reactiv	AlphaScreen art
CCOc1cccc(=O)c2c(C)n(-c3ccc(C(=O)O)cc3)c(C)c12	-7.5	2.5	92.8*	32.7	-2.0	0.0	-5.0%
C[C@@H]1CCCCO[C@H](CN(C)C(=O)Nc2ccc(F)cc2)[C@@H](C)CN([C@@H](C)CO)C(=O)c2cc(N(C)C)ccc2O1	nt	nt	nt	nt	-1.5	-0.6	nt
COc1ccccc1NC1C=CS(=O)(=O)C1 (configuration not stated)	nt	-2.0	97.3*	nt	-5.6	nt	-5.3%
Cc1ccccc1C(=O)NC(=S)Nc1ccccc1C(=O)O	8.5	-0.1	-2.1	3.8	-1.9	0.0	nt
C[C@@H]1CN([C@@H](C)CO)S(=O)(=O)c2ccc(-c3cccnc3)cc2O[C@@H]1CN(C)C(=O)C1CC1	nt	nt	nt	nt	nt	0.0	nt
COCC(=O)N1C[C@H](C)[C@@H](OC)CN(C)C(=O)c2cc(NC(=O)c3ccc(OC)cc3)ccc2OC[C@@H]1C	nt	nt	nt	-1.4	0.5	-0.1	nt
Cc1cc(C(=O)COC(=O)c2ccc([N+](=O)[O-])o2)c(C)n1CC1CCCO1 (configuration not stated)	16.5	2.7	53.7*	14.0	-17.8	0.0	-5.0%
Cc1ccc(-c2csc3nc(CN(C)Cc4ccccc4)[nH]c(=O)c23)cc1	4.7	-1.7	59.8*	4.6	-0.3	0.0	2.3%
CCN(CC)S(=O)(=O)c1cccc(-c2nnc(SCCCC(=O)c3ccc(F)cc3)o2)c1	nt	-5.2	126.6*	nt	6.3	nt	-1.2%
CCCNC(=O)c1ccc(CN2CCc3ccccc3C2)cc1	nt	-2.1	-0.5	nt	13.6	nt	nt
CO[C@@H]1CN(C)C(=O)c2ccc(NC(C)=O)cc2OC[C@@H](C)NC[C@@H]1C	nt	nt	nt	nt	nt	0.0	nt
CCOC(=O)N1CCN(C(=S)NCCOC)CC1	-7.7	6.6	69.2*	nt	-2.7	nt	0.8%
COc1cccc(-c2nc(=S)c3c(o2)CCCC3)c1	nt	11.0	3.6	0.8	nt	-0.1	nt
COc1ccc(CNC(=O)c2nnn(-c3cccc(C(F)(F)F)c3)c2N)cc1	6.5	-1.9	50.6*	13.7	-6.3	0.3	1.7%
Cc1ccc(S(=O)(=O)N2CCC[C@H]2C(=O)OCc2cc(=O)oc3cc(C)ccc23)cc1	11.5	3.0	-3.2	1.1	nt	0.2	nt
Cc1cccc(-c2ccc([C@@H]3[C@@H](CO)N4CCCCN(S(=O)(=O)c5cccs5)C[C@@H]34)cc2)c1	nt	nt	nt	1.6	nt	0.8	nt
